Data published in ChEMBL document CHEMBL1137287, “Peptidyl-urea based inhibitors of soluble epoxide hydrolases” (Bioorg Med Chem Lett, 2006).

How the values were obtained:
[1] = Solubility in sodium phosphate buffer at pH 7.4; assay type: physicochemical
In short: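 Solubility measured in sodium phosphate buffer, 100 mM, pH 7.4, following a previously described procedure.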

[2] = target: T1, Bifunctional epoxide hydrolase 2 (Mus musculus, UniProt P34914); assay: Inhibition of mouse recombinant soluble Epoxide hydrolase
T1 sequence (P34914 whole entry): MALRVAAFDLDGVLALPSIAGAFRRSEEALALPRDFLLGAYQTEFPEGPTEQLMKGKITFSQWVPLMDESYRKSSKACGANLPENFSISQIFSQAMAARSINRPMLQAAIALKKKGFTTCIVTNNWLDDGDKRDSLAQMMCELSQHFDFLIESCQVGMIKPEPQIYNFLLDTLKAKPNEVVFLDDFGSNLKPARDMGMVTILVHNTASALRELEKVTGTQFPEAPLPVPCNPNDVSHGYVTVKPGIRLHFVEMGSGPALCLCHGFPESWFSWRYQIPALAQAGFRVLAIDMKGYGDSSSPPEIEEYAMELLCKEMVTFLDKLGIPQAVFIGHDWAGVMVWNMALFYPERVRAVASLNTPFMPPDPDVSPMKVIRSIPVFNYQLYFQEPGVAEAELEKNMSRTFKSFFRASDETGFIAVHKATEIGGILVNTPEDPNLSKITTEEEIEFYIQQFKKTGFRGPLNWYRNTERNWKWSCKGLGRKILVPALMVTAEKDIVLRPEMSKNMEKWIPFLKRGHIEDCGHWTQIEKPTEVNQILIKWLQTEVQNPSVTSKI

[3] = target: T2, Bifunctional epoxide hydrolase 2 (Homo sapiens, UniProt P34913); assay: Inhibition of human recombinant soluble Epoxide hydrolase
T2 sequence (P34913 whole entry): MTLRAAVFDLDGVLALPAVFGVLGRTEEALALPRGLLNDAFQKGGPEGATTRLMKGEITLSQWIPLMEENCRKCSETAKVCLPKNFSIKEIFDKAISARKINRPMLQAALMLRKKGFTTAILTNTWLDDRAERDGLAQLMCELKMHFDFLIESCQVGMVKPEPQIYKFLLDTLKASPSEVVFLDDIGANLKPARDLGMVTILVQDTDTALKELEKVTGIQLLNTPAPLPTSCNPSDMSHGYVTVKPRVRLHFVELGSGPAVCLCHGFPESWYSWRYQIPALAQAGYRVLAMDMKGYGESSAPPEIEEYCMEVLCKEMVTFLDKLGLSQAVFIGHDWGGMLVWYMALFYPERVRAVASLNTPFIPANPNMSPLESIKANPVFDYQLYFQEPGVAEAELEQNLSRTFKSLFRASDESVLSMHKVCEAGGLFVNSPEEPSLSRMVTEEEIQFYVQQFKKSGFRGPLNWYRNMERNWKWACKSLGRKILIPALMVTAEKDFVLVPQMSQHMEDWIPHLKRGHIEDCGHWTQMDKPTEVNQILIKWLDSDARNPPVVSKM

Row | SMILES | solubility [1] [µM] | IC50 [2] [µM] | IC50 [3] [µM]
1 | O=C(CCCNC(=O)NC12CC3CC(CC(C3)C1)C2)N[C@@H](Cc1cnc[nH]1)C(=O)O | > 500 | 0.05 | 
2 | O=C(CCCCCNC(=O)NC1CCCCC1)N[C@@H](Cc1ccccc1)C(=O)N1CCC[C@H]1C(=O)O | > 500 |  | 0.1
3 | O=C(CCCCCNC(=O)NC1CCCCC1)N[C@@H](Cc1ccccc1)C(=O)N[C@@H](CO)C(=O)O | > 500 |  | 2.4
4 | O=C(CCCCCNC(=O)NC12CC3CC(CC(C3)C1)C2)N[C@@H](Cc1cnc[nH]1)C(=O)O | > 500 |  | > 100
5 | CCC(C)[C@H](NC(=O)CCCCCNC(=O)NC12CC3CC(CC(C3)C1)C2)C(=O)O (stereo not given in full) | > 500 |  | > 100
6 | O=C(CCCCCNC(=O)NC1CCCCC1)N[C@@H](Cc1ccccc1)C(=O)N[C@@H](Cc1ccccc1)C(=O)O | > 500 |  | 0.1
7 | CC(C)[C@H](NC(=O)CCCNC(=O)NC12CC3CC(CC(C3)C1)C2)C(=O)O | > 500 | 30 | 
8 | O=C(O)CC[C@H](NC(=O)CCCNC(=O)NC12CC3CC(CC(C3)C1)C2)C(=O)O | > 500 | > 100 | 
9 | O=C(O)CNC(=O)CCCNC(=O)NC12CC3CC(CC(C3)C1)C2 | > 500 | > 100 | 
10 | CSCC[C@H](NC(=O)[C@H](Cc1ccccc1)NC(=O)CCCCCNC(=O)NC1CCCCC1)C(=O)O | > 500 |  | 0.87
11 | O=C(NCCCCCC(=O)N1CCC[C@H]1C(=O)O)NC12CC3CC(CC(C3)C1)C2 | > 500 |  | > 100
12 | C[C@H](NC(=O)CCCCCNC(=O)NC12CC3CC(CC(C3)C1)C2)C(=O)O | > 500 |  | > 100
13 | O=C(CCCCCNC(=O)NC1CCCCC1)N[C@@H](Cc1ccccc1)C(=O)N[C@@H](Cc1cnc[nH]1)C(=O)O | > 500 |  | 5.5
14 | N=C(N)NCCC[C@H](NC(=O)CCCNC(=O)NC12CC3CC(CC(C3)C1)C2)C(=O)O | > 500 | 16 | 
15 | O=C(CCCCCNC(=O)NC12CC3CC(CC(C3)C1)C2)N[C@@H](Cc1ccc(O)cc1)C(=O)O | > 500 |  | 80
16 | C[C@H](NC(=O)[C@H](Cc1ccccc1)NC(=O)CCCCCNC(=O)NC1CCCCC1)C(=O)O | > 500 |  | 0.26
17 | N=C(N)NCCC[C@H](NC(=O)[C@H](Cc1ccccc1)NC(=O)CCCCCNC(=O)NC1CCCCC1)C(=O)O | > 500 |  | 2.1
18 | O=C(O)CCCCCNC(=O)NC12CC3CC(CC(C3)C1)C2 |  |  | > 100
19 | COC(=O)CCCCCNC(=O)NC12CC3CC(CC(C3)C1)C2 |  |  | 1.8
20 | O=C(CCCCCNC(=O)NC1CCCCC1)N[C@@H](Cc1ccccc1)C(=O)N[C@@H](Cc1ccc(O)cc1)C(=O)O | > 500 |  | 0.23
21 | N=C(N)NCCC[C@H](NC(=O)CCCCCNC(=O)NC12CC3CC(CC(C3)C1)C2)C(=O)O | > 500 |  | > 100
22 | CC(C)C[C@H](NC(=O)CCCCCNC(=O)NC12CC3CC(CC(C3)C1)C2)C(=O)O | > 500 |  | > 100
23 | O=C(O)CNC(=O)[C@H](Cc1ccccc1)NC(=O)CCCCCNC(=O)NC1CCCCC1 | > 500 |  | 1.5
24 | CC(C)[C@H](NC(=O)[C@H](Cc1ccccc1)NC(=O)CCCCCNC(=O)NC1CCCCC1)C(=O)O | > 500 |  | 0.1
25 | CC[C@H](C)[C@H](NC(=O)[C@H](Cc1ccccc1)NC(=O)CCCCCNC(=O)NC1CCCCC1)C(=O)O | > 500 |  | 0.13
26 | O=C(O)C[C@H](NC(=O)[C@H](Cc1ccccc1)NC(=O)CCCCCNC(=O)NC1CCCCC1)C(=O)O | > 500 |  | > 100
27 | CC(O)[C@H](NC(=O)CCCCCNC(=O)NC12CC3CC(CC(C3)C1)C2)C(=O)O (stereo not given in full) | > 500 |  | > 100

Row | SMILES | solubility [1] [µM] | IC50 [2] [µM] | IC50 [3] [µM]
28 | COC(=O)CCCCCNC(=O)NC1CCCCC1 |  | 0.11 | 3.2
29 | O=C(O)CC[C@H](NC(=O)CCCCCNC(=O)NC12CC3CC(CC(C3)C1)C2)C(=O)O | > 500 |  | > 100
30 | O=C(O)CNC(=O)CCCCCNC(=O)NC12CC3CC(CC(C3)C1)C2 | > 500 |  | > 100
31 | O=C(NCCCC(=O)N1CCC[C@H]1C(=O)O)NC12CC3CC(CC(C3)C1)C2 | > 500 | 82 | 
32 | O=C(CCCNC(=O)NC12CC3CC(CC(C3)C1)C2)N[C@@H](Cc1ccc(O)cc1)C(=O)O | > 500 | 18 | 
33 | O=C(O)CC[C@H](NC(=O)[C@H](Cc1ccccc1)NC(=O)CCCCCNC(=O)NC1CCCCC1)C(=O)O | > 500 |  | > 100
34 | O=C(CCCCCNC(=O)NC12CC3CC(CC(C3)C1)C2)N[C@@H](CO)C(=O)O | > 500 |  | > 100
35 | O=C(CCCCCNC(=O)NC12CC3CC(CC(C3)C1)C2)N[C@@H](Cc1c[nH]c2ccccc12)C(=O)O | > 500 |  | 41
36 | O=C(CCCNC(=O)NC12CC3CC(CC(C3)C1)C2)N[C@@H](Cc1c[nH]c2ccccc12)C(=O)O | > 500 | 8.4 | 
37 | CC(C)C[C@H](NC(=O)CCCNC(=O)NC12CC3CC(CC(C3)C1)C2)C(=O)O | > 500 | 15 | 
38 | O=C(O)C[C@H](NC(=O)CCCCCNC(=O)NC12CC3CC(CC(C3)C1)C2)C(=O)O | > 500 |  | > 100
39 | CC(C)[C@H](NC(=O)CCCCCNC(=O)NC12CC3CC(CC(C3)C1)C2)C(=O)O | > 500 |  | 55
40 | O=C(CCCCCNC(=O)NC12CC3CC(CC(C3)C1)C2)N[C@@H](Cc1ccccc1)C(=O)O | > 500 |  | 2.7
41 | O=C(CCCNC(=O)NC12CC3CC(CC(C3)C1)C2)N[C@@H](CO)C(=O)O |  | 47 | 
42 | O=C(CCCCCNC(=O)NC1CCCCC1)N[C@@H](Cc1ccccc1)C(=O)N[C@@H](Cc1c[nH]c2ccccc12)C(=O)O | > 500 |  | 0.1
43 | CCC(C)[C@H](NC(=O)CCCNC(=O)NC12CC3CC(CC(C3)C1)C2)C(=O)O (stereo not given in full) | > 500 | 1.3 | 
44 | O=C(O)C[C@H](NC(=O)CCCNC(=O)NC12CC3CC(CC(C3)C1)C2)C(=O)O | > 500 | > 100 | 
45 | O=C(O)CCCNC(=O)NC12CC3CC(CC(C3)C1)C2 | > 500 | > 100 | 
46 | CSCC[C@H](NC(=O)CCCCCNC(=O)NC12CC3CC(CC(C3)C1)C2)C(=O)O | > 500 |  | > 100
47 | CSCC[C@H](NC(=O)CCCNC(=O)NC12CC3CC(CC(C3)C1)C2)C(=O)O | > 500 | 4.8 | 
48 | C[C@H](NC(=O)CCCNC(=O)NC12CC3CC(CC(C3)C1)C2)C(=O)O | > 500 | > 100 | 
49 | O=C(O)CCCCCNC(=O)NC1CCCCC1 |  | 24 | > 100
50 | O=C(CCCNC(=O)NC12CC3CC(CC(C3)C1)C2)N[C@@H](Cc1ccccc1)C(=O)O | > 500 | 0.8 | 
51 | CC(C)C[C@H](NC(=O)[C@H](Cc1ccccc1)NC(=O)CCCCCNC(=O)NC1CCCCC1)C(=O)O | > 500 |  | 0.88
52 | C[C@H](O)[C@H](NC(=O)[C@H](Cc1ccccc1)NC(=O)CCCCCNC(=O)NC1CCCCC1)C(=O)O | > 500 |  | 1.3
53 | O=C(O)CNC(=O)NC1CCCCC1 |  | > 100 | > 100
54 | O=C(CCCCCNC(=O)NC1CCCCC1)N[C@@H](Cc1ccccc1)C(=O)O (stereo in doubt; form 2) | > 500 |  | 1
